From ChEMBL document CHEMBL3046935, “Bioassay-directed isolation and identification of phytotoxic and fungitoxic acetylenes from Conyza canadensis” (J Agric Food Chem, 2012) come the findings set out here.

One series has as its system Lactuca sativa. The series is described as follows: Phytotoxicity against […] dicot Lactuca sativa (lettuce) seeds assessed as inhibition of germination of seeds at 1 mg/mL after 7 days. To be noted: in vivo, 168 h. The format is organism-based. Put shortly: (§1)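 Seeds (5 mg lettuce or 10 mg bentgrass) were placed on filter paper in 24-well plates with 250 μL of test solution per well (acetone 3% final). Solvent-only wells served as controls. Plates were sealed and kept at 26 °C under continuous light for 7 days. Germination was rated visually on a 0−5 scale against untreated controls (0 = no effect, 5 = no growth/germination), with experiments in duplicate.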

For a further series, the system named is Agrostis stolonifera. Description: Phytotoxicity against Agrostis stolonifera seeds assessed as inhibition of germination of seeds at 1 mg/mL after 7 days. The format is organism-based. To be noted: in vivo, 168 h. In short, it runs like this:
as §1

Series [1] deals with Colletotrichum fragariae. The series is described as follows: Antifungal activity against Colletotrichum fragariae assessed as growth inhibition at 0.3 to 30 uM by Ninety-Six Well microbioassay. The format is functional, organism-based. Put shortly:
(§2)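 Fungi (the Colletotrichum isolates came from strawberry anthracnose lesions) were grown on PDA at 24 ± 2 °C under a 12 h photoperiod. They were tested in 96-well microtiter dose-response format at final concentrations of 0.3, 3.0 and 30.0 μM, in duplicate. Growth was read as absorbance at 620 nm at 0, 24, 48 and 72 h, with solvent controls.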

Series [2] deals with Colletotrichum gloeosporioides. Description: Antifungal activity against Colletotrichum gloeosporioides assessed as growth inhibition at 0.3 to 30 uM by Ninety-Six Well microbioassay. The series is classed as functional, organism-based. Put shortly:
as §2

For a further series, the system named is Lemna aequinoctialis. Description: Inhibition of growth of Lemna paucicostata.
In series [3] the test system is Colletotrichum fragariae. The series is described as follows: Antifungal activity against Colletotrichum fragariae assessed as growth inhibition at 10 ug/spot by […]. The format is functional.
Series [4] concerns Colletotrichum acutatum. Description: Antifungal activity against Colletotrichum acutatum assessed as growth inhibition at 10 ug/spot by […]. The series is classed as functional.
In series [5] the test system is Colletotrichum gloeosporioides. The series is described as follows: Antifungal activity against Colletotrichum gloeosporioides assessed as growth inhibition at 10 ug/spot by […]. The series is classed as functional.
Series [6] concerns Colletotrichum acutatum. The series is described as follows: Antifungal activity against Colletotrichum acutatum assessed as growth inhibition at 0.3 to 30 uM by Ninety-Six Well microbioassay. The series is classed as functional, organism-based. In short, it runs like this:
as §2

Active and inactive are the calls of the source. The rule behind the calls is not given here.

Turning to `C/C=C\C#CC#C/C=C\C(=O)OC` [(2Z,8Z)-MATRICARIA ACID METHYL ESTER], the Activity entry in the series with Lactuca sativa and with Agrostis stolonifera was “Toxic” in each case.

As to `CCCC#C/C=C1/C=CC(=O)O1` [(4Z)-LACHNOPHYLLUM LACTONE], the Activity entry in the series on Lactuca sativa and in the series with Agrostis stolonifera was “Toxic” throughout. Also, the outcome (in the series with Colletotrichum fragariae [1]; in [2]; with Colletotrichum acutatum [6]) was Active. Moreover, the IC50 in the series on Lemna aequinoctialis was found to be 104 µM. In addition, the “diameter of the inhibition zone (DIZ)” value in the series on Colletotrichum fragariae [3] turned out to be 0.3 mm; in the series with Colletotrichum acutatum [4], 0.75 mm; in [5], 0.58 mm.

For `C/C=C\C#C/C=C1/C=CC(=O)O1` [(4Z,8Z)-MATRICARIA LACTONE], the Activity result in the series on Lactuca sativa and in the series with Agrostis stolonifera was “Toxic” each time. Also, the outcome (with Colletotrichum fragariae [1]; in [2]; in the series with Colletotrichum acutatum [6]) was Active. The compound further returned an IC50 in the series on Lemna aequinoctialis of 220 µM. Further, the “diameter of the inhibition zone (DIZ)” value in the series on Colletotrichum fragariae [3] was determined as 2.65 mm; in the series with Colletotrichum acutatum [4], 0.7 mm; in [5] it was 0.98 mm.
